In one assay the test system is Rattus norvegicus. In words: Evaluated for the saluretic property in rats after oral administration; score represents micro equivalents of Na+ excreted at a given mg/kg dose. The assay is classed as functional. The method, boiled down: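 The score is the geometric mean of three animals per cage, with three cages per dose. Protocol and scoring system are referenced to earlier work.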

Assay [1] relates to Canis familiaris. In words: Compound was tested for the saluretic property in dogs after intravenous administration of 5 mg/kg; 100-249 micro equivalents of Na+ excreted per minute. The assay is classed as functional, Canis lupus familiaris.
For assay [2], the system named is Canis familiaris. In words: Compound was tested for the saluretic property in dogs after intravenous administration of 10 mg/kg. It is filed as functional, Canis lupus familiaris. Put shortly:
(§1)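 Each dog score comes from one animal (body weight 15.2-21 kg) given the dose as a single stat administration. The standard dose is 5 mg/kg unless another is designated. Protocol and scoring system are referenced to earlier work.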

For assay [3], the system named is Canis familiaris. In words: Tested for the saluretic property in dogs after intravenous administration of 5 mg/kg; 0-99 micro equivalents of Na+ excreted per minute. It is filed as functional, Canis lupus familiaris. Put shortly:
as §1

Assay [4] concerns Canis familiaris. Description: Compound was evaluated for the saluretic property in dog after iv administration; score represents micro equivalents of Na+ excreted at a given mg/kg dose. It is filed as functional, Canis lupus familiaris. Put shortly:
as §1

In assay [5] the test system is Canis familiaris. Description: Compound was tested for the saluretic property in dogs after intravenous administration of 5 mg/kg; >900 micro equivalents of Na+ excreted per minute. The assay is classed as functional, Canis lupus familiaris. Put shortly: as §1
In assay [6] the test system is Canis familiaris. In words: Compound was tested for the saluretic property in dogs after intravenous administration of 5 mg/kg; 800-899 micro equivalents of Na+ excreted at a given mg/kg dose. It is filed as functional, Canis lupus familiaris. The method, boiled down: as §1
In assay [7] the test system is Canis familiaris. In words: Compound was tested for the saluretic property in dogs after intravenous administration of 1 mg/kg; >900 micro equivalents of Na+ excreted per minute. The assay is classed as functional, Canis lupus familiaris. The method, boiled down: as §1
Assay [8] concerns Canis familiaris. Description: Compound was tested for the saluretic property in dogs after intravenous administration of 5 mg/kg; activity above 5 mg/kg. The assay is classed as functional, organism-based. As to conditions: Canis lupus familiaris. Put shortly: as §1
Assay [9] has as its system Canis familiaris. In words: Compound was tested for the saluretic property in dogs after intravenous administration of 5 mg/kg; 600-799 micro equivalents of Na+ excreted per minute. The assay is classed as functional, Canis lupus familiaris. The method, boiled down: as §1

With `Cl.NCC(O)c1c(O)c(Cl)cc(Cl)c1Cl` (centres undefined), the Score in the assay on Rattus norvegicus is given as 0; in the assay on Canis familiaris [1], 1. As to `NS(=O)(=O)c1cc2c(cc1Cl)NCNS2(=O)=O` [HYDROCHLOROTHIAZIDE], the Score is listed as 2 in the assay with Rattus norvegicus and 1 in the assay with Canis familiaris [1].

On to `Nc1c(O)c(Cl)cc(Cl)c1Cl`, for which the Score with Rattus norvegicus turned out to be 0. Regarding `NCc1c(Cl)cc(Cl)c(O)c1Cl`, the Score in the assay with Rattus norvegicus and in the assay on Canis familiaris [2] was 0 in each case. In the case of `COc1c(Cl)c(O)c(C(=O)O)c(OC)c1Cl`, the Score in the assay with Rattus norvegicus and with Canis familiaris [3] was 0 in each case. Take `CC(C)(C)c1cc(Cl)c(O)c(CCCN)c1`: in the assay with Canis familiaris [4], the Score worked out at 0. With `Cl.NCc1cc(Cl)cc(Cl)c1`, the Score with Rattus norvegicus and with Canis familiaris [3] was 0 in each case. In the case of `CC(C)(C)c1cc(Cl)c(O)c(CN)c1.Cl`, the Score in the assay with Rattus norvegicus and in the assay on Canis familiaris [5] was 6 each time. On to `CC(C)(C)c1cc(I)c(O)c(C(=O)O)c1`, for which the results for the Score in the assay with Rattus norvegicus and in the assay on Canis familiaris [1] were 0 and 1, respectively. Take `Cl.NCc1c(O)c(Cl)cc(Cl)c1Cl`: the Score in the assay with Rattus norvegicus was 3; in the assay with Canis familiaris [6], 5. `O=C(O)c1c(O)c(Cl)cc(Cl)c1Cl`: the Score in the assay with Rattus norvegicus is recorded as 0. As to `COc1c(Cl)c(O)c(CN)c(OC)c1Cl.Cl`, the Score in the assay on Rattus norvegicus worked out at 5; in the assay with Canis familiaris [5], 6. Turning to `NS(=O)(=O)c1cc(C(=O)O)c(NCc2ccco2)cc1Cl` [FUROSEMIDE], the Score in the assay on Rattus norvegicus came to 3; with Canis familiaris [7], 6. As to `NCc1cc(Cl)cc(Cl)c1O`, the Score in the assay with Rattus norvegicus was 2; in the assay on Canis familiaris [8] it was “activity above 5 mg/kg”. For the molecule `COc1c(Cl)c(O)c(C=O)c(OC)c1Cl`, the Score in the assay on Rattus norvegicus and in the assay with Canis familiaris [3] was 0 throughout. On to `CC(C)(C)c1cc(I)c(O)c(CN)c1.Cl`, for which the Score turned out to be 6 in the assay on Rattus norvegicus and 4 in the assay with Canis familiaris [9]. For `Cl.NCCc1c(O)c(Cl)cc(Cl)c1Cl`, the Score in the assay on Rattus norvegicus and with Canis familiaris [1] was 1 in each case. Regarding `Cl.NCc1cc(Cl)c(O)c(Cl)c1Cl`, the Score in the assay with Rattus norvegicus and in the assay on Canis familiaris [3] was 0 each time. As for `O=Cc1c(O)c(Cl)cc(Cl)c1Cl`, the Score with Rattus norvegicus and in the assay with Canis familiaris [3] was 0 throughout. `OCc1c(O)c(Cl)cc(Cl)c1Cl`: the Score with Rattus norvegicus and in the assay with Canis familiaris [3] was 0 throughout. `NS(=O)(=O)c1c(O)c(Cl)cc(Cl)c1Cl`: the Score with Rattus norvegicus came out at 0. In the case of `Cl.NCc1c(N)c(Cl)cc(Cl)c1Cl`, the Score in the assay on Canis familiaris [3] is 0.
